An excerpt weighted towards active compounds, which were near 3.5% of everything screened.
Env fusion inh – inhibitors of HIV Env-mediated cell fusion. inhibition, % at 12.3 µM. HeLa-JRFL Env/CEM21 cell fusion, luciferase. 1.1% of 360,000 active;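 active means mean replicate inhibition score of at least 50 and every replicate individually at or above 50; inconclusive means only one of the two criteria met; inactive means mean below 50 and not all replicates reaching 50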;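 further: 0% = plate neutral controls and 100% = maraviroc near 300 nM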
Wnt act – activates Wnt/beta-catenin signaling in a reporter cell assay; activation, % at 9.35 µM; AID 743398; 1.2% of 300,000 active; activator, plate reader; in the data active means activation above about 30%, passing the limit was not always enough; inconclusive means no clear call, values can overlap the other calls;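 further: 0% = neutral control wells and 100% = positive control wells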
ERAP1 inh – inhibitors of human ERAP1 aminopeptidase. recombinant ERAP1, Leu-AMC fluorescence, 60 min. AID 652197. Q9NZ08. 0.15% of 340,000 active. inhibition, % at 10.7 µM;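 active means mean replicate inhibition of at least 30%, or all replicates individually reaching that 30% level; inactive means mean below 30% and not every replicate reaching it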;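 further: 0% = neutral control wells and 100% = L-leucinethiol positive control wells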
Cneo AK release – Cryptococcus neoformans lysis via adenylate kinase release; C. neoformans lysis, adenylate kinase release luminescence, 4 h; normalised: neutral wells 0, clomiphene wells 100; lysis activity, % at 15 µM; 0.2% of 360,000 active; AID 651654;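 active means mean lysis activity across replicates of at least 80%, whatever share of replicates individually reach that level; inactive means mean lysis activity below 80%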
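Material – log-phase Cryptococcus neoformans yeast cells · Input – 5 × 10^6 yeast cells/mL · Medium – fresh YPD growth medium · Doses – single compound concentration per well · Timing – static 4 h at 37 °C with compound, 1 h detection · Detection – adenylate kinase release luminescence · Read-out – signal increase indicating cell lysis · Control set – Clomiphene as positive lysis control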
MITF TRPM1 HTS – increases MITF-driven TRPM1 promoter luciferase signal | AID 588334 | activation, % at 12.5 µM | SK-MEL-5 TRPM1-promoter luciferase, 24 h; % of positive control, neutral wells = 0 | 0.75% of 300,000 active;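 active means mean activation of at least 80% with every replicate also reaching 80%; inconclusive means mean reaches 80% but some replicate falls short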;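 further: 0% = neutral control wells and 100% = parthenolide positive control wells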
esBAF inh – blocks esBAF chromatin remodeling in mouse ES cells; 2% of 350,000 active; AID 602393; Bmi1-luciferase knock-in reporter, 24 h; 100% = twice the neutral-well signal; reporter increase, % at 12.5 µM; in the data active means activation above about 40%; inconclusive means no clear call, values can overlap the other calls;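 further: 0% = median of the plate's neutral control wells and 100% = double that signal; a rise in the Bmi1 reporter signal indicates esBAF inhibition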
esBAF Ring1 qPCR – confirmation of esBAF inhibitors: Ring1 de-repression in mouse ESCs | fold change at 33 µM | shares compounds with esBAF inh | mouse ESC E14, Ring1 mRNA RT-qPCR fold change | 550 tested, under 10 active;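 active means Ring1 gene expression raised more than 2-fold over untreated cells in both replicates at either tested dose; inconclusive means only one replicate above 2-fold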;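 further: Ring1 transcript normalised to actin housekeeping signal by TaqMan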
Fgf4 repress – esBAF inhibition confirmed by Fgf4 repression; mouse ESC E14, Fgf4 mRNA qPCR fold change; stronger effect = lower value; 4% of 550 active; shares compounds with esBAF inh; Fgf4 expression fold change at 33 µM;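 active means Fgf4 expression under 0.8 fold of control in both repeat measurements at one or both tested doses; inconclusive means under 0.8 fold in just a single repeat measurement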;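 further: Fgf4 transcript normalised to actin in duplex TaqMan qPCR; cells exposed to compound for 24 h before lysis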
esBAF Bmi1 qPCR – esBAF inhibition confirmed by Bmi1 de-repression. mouse ESE14 ES cells, Bmi1 mRNA qPCR fold; stronger effect = higher value. 550 tested, under 10 active. fold change at 33 µM. shares compounds with esBAF inh;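 active means Bmi1 expression fold change above 6 at either tested concentration, seen in replicate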
A549 cytotox – kills or reduces viability of A549 cells | A549 cytotoxicity, plate reader | AID 743188 | shares compounds with esBAF inh | cell viability change % (negative = cytotoxic), % at 25 µM, hits read low | 550 tested, under 10 active; call rule not given here
HepG2 cytotox SP – kills or reduces viability of HepG2 cells. shares compounds with esBAF inh. HepG2 cytotoxicity, plate reader; stronger effect = lower value. activity change, negative = inhibition, % at 25 µM. 4% of 550 active; in the data active means activity change below about -50%
HEK293 cytotox SP – kills or reduces viability of HEK293 cells | activity change, negative = inhibition, % at 25 µM, hits read low | shares compounds with esBAF inh | HEK293 cytotoxicity, plate reader | 3% of 550 active; in the data active means activity change below about -38%, passing the limit was not always enough
* hit, by the source's call; ? = inconclusive; · = no result shown; [ ] = another dose, or the depositor's remark.

SMILES | Env fusion inh | Wnt act | ERAP1 inh | Cneo AK release | MITF TRPM1 HTS | esBAF inh | esBAF Ring1 qPCR | Fgf4 repress | esBAF Bmi1 qPCR | A549 cytotox | HepG2 cytotox SP | HEK293 cytotox SP
CCN(C[C@H]1N[C@@](Cc2ccccc2)(C(=O)OC)[C@H]2C(=O)N(Cc3ccccc3)C(=O)[C@@H]12)S(=O)(=O)c1ccc(C(F)(F)F)cc1 | 49 | -2 | -2 | 3 | -4 | -6 | · | · | · | · | · | ·
CCOC(=O)C1=C(C)NC2=C(C(=O)CC(C)(C)C2)C1c1ccc(O)c(OCC)c1 (stereo unspecified) | -12 | -1 | 1 | -1 | 3 | -11 | · | · | · | · | · | ·
Cn1c(/C(C#N)=C(\O)c2ccc(Cl)s2)nc2ccccc21 | -22 | 30* | 0 | -9 | 18 | 70* | 1.4 | ? | 1.6 | 6 | 8 | 27
COCC(=O)N1C[C@H](C)[C@@H](OC)CN(C)C(=O)c2ccc(NC(=O)Nc3ccccc3)cc2OC[C@@H]1C | · | · | 0 | · | · | · | · | · | · | · | · | ·
Cn1ccc2c(-c3ccc(C(=O)O)cc3)cc3c(c21)C1CCC3C1 (stereo unspecified) | -2 | -8 | 8 | -2 | · | 66* | 1.4 | 0.96 | 1.5 | -7 | -13 | 1
CCOC(=O)c1cnn(-c2nc(-c3ccccc3)cs2)c1C(F)(F)F | · | · | · | · | 14 | 28 | · | · | · | · | · | ·
CCn1c2ccccc2c2cc(NC(=O)N3CCCCC3)ccc21 | -33 | 4 | -5 | -1 | · | 96* | 1.1 | 0.94 | 1.9 | 7 | 7 | -1
CO[C@@H]1CN(C)C(=O)c2cc(NC(C)=O)ccc2OC[C@@H](C)N(Cc2ccccc2F)C[C@H]1C | 3[16.7 µM] | · | 4 | 4 | · | 2 | · | · | · | · | · | ·
Cc1ccc(Nc2nc(-c3cccnc3)cs2)cc1Cl | -63 | -1 | -2 | -1 | · | 63* | 1.1 | 0.74* | 1.7 | -7 | -2 | -5
COc1ccc(S(=O)(=O)N(C)C[C@H]2OCCCC[C@H](C)Oc3ccc(NS(=O)(=O)c4ccc(C)cc4)cc3C(=O)N([C@H](C)CO)C[C@H]2C)cc1 | -6[16.7 µM] | · | 0 | 6 | · | -1 | · | · | · | · | · | ·
COc1ccccc1NC(=O)N1C[C@H]2[C@@H](c3ccccc31)[C@@H](CO)N2CC1CCCC1 | · | · | 1 | 2 | · | -4 | · | · | · | · | · | ·
COc1cc2c(cc1OC)C(=Cc1ccc(N(C)C)cc1)C=C2 | -37 | -2 | 0 | 12 | 61 | 67* | 0.93 | 0.96 | 1.8 | -7 | -8 | 1
O=C(O)C=C1CCN(c2ncc(C(F)(F)F)cc2Cl)CC1 | -33 | 19 | · | 5 | · | 63* | 1.1 | 1.1 | 1.5 | -6 | -13 | -9
COc1ccc(S(=O)(=O)Nc2ccc3c(c2)C(=O)N([C@@H](C)CO)C[C@H](C)[C@@H](CN(C)CC2CC2)OCCCC[C@H](C)O3)cc1 | -5[16.7 µM] | · | -2 | 1 | · | 0 | · | · | · | · | · | ·
O=C(Nc1cccc(Cl)c1Cl)c1ccc(-c2ccccc2)cc1 | · | · | · | · | 17 | 74* | 1.1 | 0.95 | 1.7 | 3 | 19 | 10
COc1ccc(S(=O)(=O)Nc2ccc3c(c2)C(=O)N([C@@H](C)CO)C[C@@H](C)[C@H](CN(C)C(=O)CCC(F)(F)F)OCCCC[C@@H](C)O3)cc1 | -8[16.7 µM] | · | 2 | -1 | · | 6 | · | · | · | · | · | ·
C[C@H](CO)N1C[C@H](C)[C@@H](CN(C)C(=O)Nc2ccc(F)cc2)OCCCC[C@H](C)Oc2ccc(NC(=O)C3CCCCC3)cc2C1=O | -29[16.7 µM] | · | 1 | 44 | · | 5 | · | · | · | · | · | ·
CC1CCc2sc(C(=O)NC3CCCCC3)cc2C1 (stereo unspecified) | -72 | 54* | -3 | -1 | · | 75* | 1.3 | 0.93 | 1.4 | -6 | -17 | -9
CN(C)S(=O)(=O)c1cccc(C(=O)Nc2ccc(Cl)cn2)c1 | -55 | 17 | · | -2 | 64 | 63* | 1.2 | 0.92 | 1.4 | -1 | -19 | 0
CC(=O)Nc1ccc2c(c1Br)Cc1ccccc1-2 | -37 | 46* | 0 | · | 68 | 69* | 1.2 | 0.92 | 2.8 | -8 | 8 | -7
Cc1ccc(NC(=O)NC2CCCCCCC2)cc1C | -107 | 20 | -8 | 1 | 63 | 61* | 1.5 | 0.94 | 1.6 | 10 | 4 | 1

Source: PubChem
